The nature of series [1]: Inhibition of gp120 in HIV-1 NL4-3 HXB-2-Luc pseudotyped virus infected in human TZM-bl cells assessed as reduction in viral infection pretreated for 30 mins before viral infection and measured after 3 days by luciferase based single cycle infection assay. Type of series: cell-based, HIV-1 M:B_HXB2R. The following applies: Human immunodeficiency virus 1, NL4-3, TZM-bl. Summed up:
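Single-cycle infection of TZM-bl cells with the HIV-1 NL4-3-HXB2-Luc pseudotyped virus bearing Env of lab-adapted HIV-1 HXB-2 (CXCR4-tropic), with luciferase read-out.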

For another series, the system named is TZM. In words: (§1) Cytotoxicity against human TZM-bl cells assessed as reduction in cell viability incubated for 3 days by XTT assay. The following applies: tzm, 72 h, time 3 day. Type of series: cell-based.
Series [2] can be described thus: Inhibition of glycoprotein in VSV-G pseudotyped MLV virus infected in human U87/CD4/CCR5 cells assessed as inhibition of viral infection pretreated for 30 mins before viral infection and measured after 3 days by luciferase based single cycle infection assay. Type of series: cell-based. The following applies: Murine leukemia virus. Summed up:
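Specificity counter-screen in which U87-CD4-CCR5 cells are infected with the luciferase-reporter control pseudovirus MLV-GP/VSV-G/Luc; IC50 is derived from inhibition of infection.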

Series [3] in a line: Cytotoxicity against human U87/CD4/CCR5 cells assessed as reduction in cell viability incubated for 3 days by XTT assay. Type of series: cell-based. The following applies: time 3 day; for CC50 at 72 h: U87/CD4/CCR5 cells. Summed up:
(§2)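 Viability read by the colorimetric XTT method in the stated cell line, run alongside the antiviral assays on the same cells; CC50 calculated from the viability data; values reported as mean ± standard deviation.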
(Tetrazolium assays rely on reduction of a dye to a coloured formazan, in cell work by metabolically active cells.)

For series [4], the target named is Human immunodeficiency virus type 1 reverse transcriptase (Human immunodeficiency virus 1, UniProt Q72547). Briefly: Inhibition of recombinant HIV1 reverse transcriptase by colorimetric assay.
Series [5] can be described thus: as §1. The series is classed as cell-based. The following applies: TZM-bl cells, time 3 day.
The nature of series [6]: Cytotoxicity against CD4-negative dog Cf2Th-CCR5 cells assessed as reduction in cell viability incubated for 3 days by XTT assay. Type of series: cell-based, Canis lupus familiaris. The following applies: time 3 day; for CC50: cf2th-ccr5, 72 h. Summed up:
as §2

Series [7] deals with Envelope glycoprotein gp160 (Human immunodeficiency virus 1) (UniProt Q6QLK5). Briefly: Inhibition of gp120 in HIV-1 ADA infected in CD4-negative dog Cf2Th-CCR5 cells assessed as antagonism of viral entry by measuring inhibition of viral infection at 20 to 60 uM pretreated for 30 mins before viral infection and incubated for 48 hrs by luciferase assay. The series is classed as cell-based. The following applies: dose 20-60 µM, time 48.5 hrs. Summed up:
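CD4-negative Cf2Th-CCR5 cells infected with a luciferase-expressing recombinant CD4-dependent HIV-1 ADA pseudovirus under escalating compound concentrations. Read-out is relative infectivity: infection with compound divided by infection without compound. Three independent experiments, each run in triplicate.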

The source made the active and inactive calls. No cut-off for these calls is given here.

A word on the IC50: it is the concentration at which inhibition is half-maximal. The term CC50 denotes the concentration giving 50% cytotoxicity.

Chain of Envelope glycoprotein gp160 (Human immunodeficiency virus 1) (Q6QLK5 1-814): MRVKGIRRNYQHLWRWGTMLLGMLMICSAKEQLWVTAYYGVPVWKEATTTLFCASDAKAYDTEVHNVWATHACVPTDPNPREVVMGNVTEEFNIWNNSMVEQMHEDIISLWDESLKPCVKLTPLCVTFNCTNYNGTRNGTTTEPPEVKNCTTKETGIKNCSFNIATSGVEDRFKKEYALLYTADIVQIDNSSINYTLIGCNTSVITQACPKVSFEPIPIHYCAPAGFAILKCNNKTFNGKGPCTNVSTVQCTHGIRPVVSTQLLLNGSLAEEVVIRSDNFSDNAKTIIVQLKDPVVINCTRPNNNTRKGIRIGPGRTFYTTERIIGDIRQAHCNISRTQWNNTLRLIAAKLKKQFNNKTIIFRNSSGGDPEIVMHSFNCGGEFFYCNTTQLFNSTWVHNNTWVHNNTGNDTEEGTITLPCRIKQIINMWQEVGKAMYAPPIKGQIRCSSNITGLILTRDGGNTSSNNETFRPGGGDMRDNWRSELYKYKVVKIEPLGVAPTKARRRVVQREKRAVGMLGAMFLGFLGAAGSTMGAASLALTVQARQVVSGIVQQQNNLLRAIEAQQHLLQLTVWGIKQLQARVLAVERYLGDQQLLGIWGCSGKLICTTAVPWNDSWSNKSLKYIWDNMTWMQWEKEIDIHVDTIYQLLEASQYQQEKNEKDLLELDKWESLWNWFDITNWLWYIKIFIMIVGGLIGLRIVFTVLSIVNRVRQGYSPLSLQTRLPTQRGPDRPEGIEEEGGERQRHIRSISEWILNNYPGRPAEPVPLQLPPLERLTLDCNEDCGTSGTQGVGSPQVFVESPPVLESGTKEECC

Turning to `O=C(NC1(c2nc(CO)cs2)CCNCC1)c1ccc(-c2ccc(C(F)(F)F)cc2)[nH]1`, the half-maximal inhibitory concentration (IC50) in series [1] came to 5 µM; in series [2] it was 6.2 µM; in series [4] it was 1.7 µM. Moreover, the 50% cytotoxic concentration (CC50) with TZM was 33.7 µM; in series [3] (u87/cd4/ccr5, 72 h) it was 57.7 µM.

`NCCNC(=O)c1ccc(-c2ccc(Cl)c(F)c2)[nH]1`: in series [1], the half-inhibitory concentration (IC50) came to 3.3 µM. The 50% cytotoxic concentration (CC50) in the series on TZM was 17.8 µM.

As to `NC[C@@H](NC(=O)c1ccc(OCC2CCCCC2)cc1)c1ncc(CO)s1`, the half-inhibitory concentration (IC50) in series [1] is > 15 µM. Also, the cytotoxic concentration (CC50) at 72 h in series [5] was determined as 28.2 µM.

`NC[C@H](NC(=O)c1ccc(OCC2CCCCC2)cc1)c1ncc(CO)s1`: in series [1], the IC50 was > 15 µM. For the same compound, the cytotoxic concentration (CC50) at 72 h in series [5] came to 26.5 µM.

As for `Cc1nc([C@H](CCN)NC(=O)C(=O)Nc2ccc(Cl)cc2)sc1CO`, the IC50 in series [1] is ≥ 14.7 µM. In addition, the CC50 at 72 h in series [5] was ≥ 38.3 µM.

In the case of `Cc1nc([C@@H](CN)NC(=O)c2cc3ccccc3[nH]2)sc1CO`, the IC50 in series [1] is > 60 µM. Further, in series [5], the CC50 at 72 h is > 60 µM.

`Cc1nc([C@@H](CN)NC(=O)C(=O)Nc2ccc(Cl)cc2)sc1CO`: the half-maximal inhibitory concentration (IC50) in series [1] was > 27 µM. Further, the CC50 at 72 h in series [5] was > 54 µM.

Take `NC[C@@H](NC(=O)c1ccc(NCC2CCCCC2)cc1)c1ncc(CO)s1`: the 50% inhibitory concentration (IC50) in series [1] was > 15 µM. In series [5], the CC50 at 72 h is 56.5 µM.

On to `Cc1nc([C@H](CN)NC(=O)C(=O)Nc2ccc(Cl)cc2)sc1CO`, for which the IC50 in series [1] was > 27 µM. Moreover, in series [5], the CC50 at 72 h is > 54 µM.

Take `Cc1nc([C@H](CN)NC(=O)c2cc3cc(Cl)ccc3[nH]2)sc1CO`: in series [1], the IC50 is 50 µM. Further, the CC50 at 72 h in series [5] was > 55 µM.

On to `NC[C@H](NC(=O)Cc1ccc(OCC2CCCCC2)cc1)c1ncc(CO)s1`, for which the IC50 in series [1] is > 25 µM. Besides, the CC50 at 72 h in series [5] was 47.5 µM.

As to `Cc1nc([C@H](CN)NC(=O)NC(=O)c2ccc(Cl)cc2)sc1CO`, in series [1], the IC50 is > 54 µM. In series [5], the CC50 at 72 h was > 54 µM.

Turning to `CC1(C)CC(NC(=O)C(=O)Nc2ccc(Cl)cc2)CC(C)(C)N1`, the values for the IC50 in series [1] and in series [4] were 6.9 µM and > 300 µM, respectively. Further, in series [5], the CC50 at 72 h stood at 60 µM. For the same compound, the half-maximal cytotoxic concentration (CC50) in series [6] is > 60 µM.

With `O=C(N[C@H](CC1CCNCC1)c1nc(CO)cs1)c1ccc(-c2ccc(C(F)(F)F)cc2)[nH]1`, in series [1], the IC50 is > 12.5 µM. Also, the half-maximal cytotoxic concentration (CC50) at 72 h in series [5] is > 40 µM.

In the case of `Cc1nc([C@@H](CN)NC(=O)c2cc3cc(Cl)ccc3[nH]2)sc1CO`, the IC50 in series [1] was > 40 µM. In addition, the CC50 at 72 h in series [5] was 47 µM.

For the compound `NC[C@@H](NC(=O)c1ccc(-c2ccc(Cl)cc2)[nH]1)c1nccs1`, the IC50 in series [1] stood at 2.4 µM; in series [2] it was 12 µM; in series [4], 31 µM. The results for the half-maximal cytotoxic concentration (CC50) at 72 h in series [5], in series [3] and in series [6] (CD4-negative Cf2Th-CCR5 cells) were 38.9 µM, 45.5 µM and 24.7 µM, respectively. The inhibition result in series [7] was “Active”.

In the case of `NC[C@@H](NC(=O)CNCc1ccc(Cl)cc1)c1ncc(CO)s1`, in series [1], the 50% inhibitory concentration (IC50) is > 23.4 µM. Moreover, the CC50 at 72 h in series [5] was > 70 µM.

With `Cc1nc([C@H](CN)NC(=O)c2cc3ccccc3[nH]2)sc1CO`, the IC50 in series [1] is > 60 µM. In series [5], the 50% cytotoxic concentration (CC50) at 72 h is > 60 µM.

Take `O=C(NC1CCNCC1)c1ccc(-c2ccc(Cl)c(F)c2)[nH]1`: the IC50 in series [1] turned out to be 4.9 µM. The CC50 at 72 h in series [5] came out at 9.7 µM.

Turning to `NC[C@@H](NC(=O)c1ccc(C2CCCCC2)[nH]1)c1ncc(CO)s1`, in series [1], the IC50 was > 17 µM. Further, the cytotoxic concentration (CC50) at 72 h in series [5] is > 57 µM.

Consider `NC[C@@H](NC(=O)C(=O)NCc1ccc(Cl)c(F)c1)c1ncc(CO)s1`, for which the IC50 in series [1] is > 15 µM. Further, the CC50 at 72 h in series [5] is > 77.6 µM.

For the compound `NC[C@H](NC(=O)c1ccc(NCC2CCCCC2)cc1)c1ncc(CO)s1`, the IC50 in series [1] was > 15 µM. Besides, the cytotoxic concentration (CC50) at 72 h in series [5] turned out to be 56.5 µM.

Regarding `NC[C@H](NC(=O)C(=O)NCc1ccc(Cl)c(F)c1)c1ncc(CO)s1`, the IC50 in series [1] was > 15 µM. Further, the CC50 at 72 h in series [5] was > 77.6 µM.

`NC[C@H](NC(=O)CNCc1ccc(Cl)cc1)c1ncc(CO)s1`: the IC50 in series [1] was > 23.4 µM. Moreover, the CC50 at 72 h in series [5] is > 70 µM.

Take `Cc1cc(-c2ccc(C(F)(F)F)cn2)[nH]c1C(=O)NC(CN)c1ncc(CO)s1` (stereo not given): the inhibition entry in series [7] is “Active”. Moreover, the CC50 in series [6] was > 47 µM.

In the case of `NC[C@@H](NC(=O)Cc1ccc(OCC2CCCCC2)cc1)c1ncc(CO)s1`, the IC50 in series [1] was > 25 µM. In addition, the CC50 at 72 h in series [5] amounted to 27.9 µM.

For the compound `Cc1nc([C@@H](CN)NC(=O)NC(=O)c2ccc(Cl)cc2)sc1CO`, the half-inhibitory concentration (IC50) in series [1] was > 54 µM. The 50% cytotoxic concentration (CC50) at 72 h in series [5] was > 54 µM.

For the compound `O=C(N[C@@H](CC1CCNCC1)c1nc(CO)cs1)c1ccc(-c2ccc(C(F)(F)F)cc2)[nH]1`, the IC50 in series [1] is > 12.5 µM. Also, in series [5], the cytotoxic concentration (CC50) at 72 h was > 40 µM.

For `NC[C@H](NC(=O)c1ccc(-c2ccc(Cl)cc2)[nH]1)c1nccs1`, the half-maximal inhibitory concentration (IC50) in series [1] came out at 1 µM; in series [2], 16.2 µM; in series [4] it was 18.9 µM. Moreover, the values for the CC50 at 72 h in series [5] and in series [3] were 36.5 µM and 59.1 µM, respectively.

With `NC[C@H](NC(=O)c1ccc(C2CCCCC2)[nH]1)c1ncc(CO)s1`, the half-inhibitory concentration (IC50) in series [1] was > 17 µM. The CC50 at 72 h in series [5] was > 57 µM.

For `Cc1nc([C@@H](CCN)NC(=O)C(=O)Nc2ccc(Cl)cc2)sc1CO`, in series [1], the IC50 was 10.6 µM. Further, the CC50 at 72 h in series [5] was ≥ 46.6 µM.

The record behind these values is ChEMBL document CHEMBL4828712, “Design of gp120 HIV-1 entry inhibitors by scaffold hopping via isosteric replacements” (Eur J Med Chem, 2021).
